Measured values pooled from the literature.
Target: Calcium/calmodulin-dependent protein kinase kinase 1 (CAMKK1, Homo sapiens, UniProt Q8N5S9)

SMILES	assay	conditions	endpoint	value
COc1cc(Nc2c(C#N)cnc3cc(OCCCN4CCN(C)CC4)c(OC)cc23)c(Cl)cc1Cl	cell-free assay	0.5 µM	remaining signal	84.8%
CN(c1ccnc(CNc2nc(Nc3ccc4c(c3)CC(=O)N4)ncc2C(F)(F)F)n1)S(C)(=O)=O	cell-free assay, competition with immobilised ligand	1 µM	remaining binding	90%
Cc1ccc(C(=O)NCc2ccsc2)cc1C#Cc1cn(C(C)C)c2ncnc(N)c12	enzyme activity, inhibitor	1 µM	activity vs control	84%
CC1=C(C#N)C(c2ccc3c(c2)c(NC(=O)c2ccccc2C)nn3C)C(C#N)=C(C)N1	cell-free assay, competition with immobilised ligand	1 µM	remaining binding	100%
Cn1c2c(Cl)c(Cl)ccc2c2cn[nH]c(=O)c21	thermal stability, DSF	10 µM	ΔTm	0.5 °C
Cc1nccc(COC(=O)N2C[C@@H]3[C@@H](CNC(=O)c4ccc5[nH]nnc5c4)[C@@H]3C2)n1	cell-free assay, competition with immobilised ligand	1 µM	remaining binding	100%
COc1cc(Cl)c(C(=O)N[C@@H](CN[C@H]2CC[C@@H](N)CC2)Cc2ccc(C#N)cc2)cc1-c1ccc(CN[C@H](C)c2ccc(C)cc2)o1	enzyme activity, inhibitor	1 µM	remaining activity	100%
Cc1sc(C(=O)NC2COC2)cc1-n1cc(NC(=O)Nc2c(F)cccc2Cl)cn1	enzyme activity, inhibitor	10 µM	remaining activity	121%
c1ccc(CNc2nc(N3CCOc4ccccc43)nc3c2CCCC3)cc1	target engagement in cells, inhibitor, chemoproteomics	20 mM	inhibition	-7.1%
CCCCN(CCCC)C(=O)CN1C[C@H](c2cc(OC)c3c(c2)OCO3)[C@@H](C(=O)O)[C@@H]1CC(C)(C)CCC	cell-free assay, competition with immobilised ligand	1 µM	remaining binding	100%
CC(C)(O)[C@H]1CC[C@H](Nc2ccc3ncc(-c4cccc(C(F)(F)F)c4)n3n2)CC1	enzyme activity, inhibitor	1 µM	remaining activity	91.8%
N#CCCc1ccc2c(c1)-c1[nH]c3ccc([N+](=O)[O-])cc3c1CC(=O)N2	cell-free assay	0.5 µM	remaining signal	86.7%
COc1ccc2c(c1)O[C@H](c1ccc(OC)c(OC)c1)C[C@@H]2NC(=O)C1(c2ccc3c(c2)OC(F)(F)O3)CC1	cell-free assay, competition with immobilised ligand	1 µM	remaining binding	100%
Cn1c2c(Cl)c(Cl)ccc2c2cc(N)[nH]c(=O)c21	thermal stability, DSF	10 µM	ΔTm	0.7 °C
COc1cccc2c(NCc3ccccc3)nc(-n3c(N)nc4ccccc43)nc12	target engagement in cells, inhibitor, chemoproteomics	20 mM	inhibition	-24.9%
O=C1NC(=O)c2cc(Nc3ccc(F)cc3)c(Nc3ccc(F)cc3)cc21	cell-free assay	0.5 µM	remaining signal	90.2%
COCCOc1nc(-c2ccc(Cl)nc2)nc2c1CN(C(=O)c1ncn3ccccc13)CC2	cell-free assay, competition with immobilised ligand	0.1 µM	remaining binding	100%
CCN1CCC2(CC1)NC(=O)c1c(c3ccc(Cl)c(Cl)c3n1C)C2C#N (racemic)	thermal stability, DSF	10 µM	ΔTm	-0.1 °C
